From ChEMBL document CHEMBL5104212, “Green synthesis of 3-methyl-4-(hetero)aryl methylene isoxazole-5(4H)-ones using WEOFPA/glycerol: evaluation of anticancer and electrochemical behaviour properties” (RSC Med Chem, 2022) come the findings set out here.

What is called IC50 is the midpoint of a concentration-inhibition curve.

One data set has as its system A549. The experiment in a line: Anticancer activity against human A549 cells assessed as inhibition of cell growth incubated for 48 hrs by MTT assay. The data set is classed as functional, cell-based. The following applies: A549, 48 h. In short, it runs like this: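 A549 cells were seeded in 96-well plates and held overnight at 37°C, 95% humidity, 5% CO₂. Compounds came from DMSO stock dilution series and were added at 100, 50, 25, 12.5, 6.25 and 3.125 μg/mL for 48 hrs. Wells were PBS-washed, given MTT for 4h at 37°C, and formazan was dissolved in DMSO. A570 was read, and survival was taken as mean test OD over mean negative-control OD ×100.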
On the technique in general: Formazan colour is commonly taken as a measure of viable cells.

A short description of data set [1]: Electrochemical behavior of the compound assessed as oxidation potential peak by measuring […] current in DMSO using Ag/AgCl reference electrode by cyclic voltammetry. Format: physicochemical.
A short description of data set [2]: Electrochemical behavior of the compound assessed as reduction potential peak by measuring […] current in DMSO using Ag/AgCl reference electrode by cyclic voltammetry. The data set is classed as physicochemical.

Consider `CC1=NOC(=O)C1Cc1cccs1` (stereo not given), for which the IC50 with A549 stood at 14.2 µM. For the same molecule, the outcome in data set [1] and in data set [2] was Active.
Consider `CC1=NOC(=O)/C1=C/c1c(O)ccc2ccccc12`, for which, in the data set on A549, the 50% inhibitory concentration (IC50) is 22.8 µM. The outcome in data set [1] and in data set [2] was Active.
`CC1=NOC(=O)/C1=C/c1c(Cl)[nH]c2ccccc12`: the IC50 in the data set on A549 was 8.99 µM. Also, the result in data set [1] and in data set [2] was Active.
On to `COc1cccc2c1C(=O)c1c(O)c3c(c(O)c1C2=O)C[C@@](O)(C(=O)CO)C[C@@H]3O[C@H]1C[C@H](N)[C@H](O)[C@H](C)O1` [DOXORUBICIN], for which the half-inhibitory concentration (IC50) in the data set on A549 is 8.73 µM.
As for `CC1=NOC(=O)/C1=C/c1c(-c2ccccc2)[nH]c2ccccc12`, the IC50 in the data set with A549 came to 37.4 µM. The result in data set [1] and in data set [2] was Active.
For the molecule `CC1=NOC(=O)/C1=C/c1ccc[nH]1`, the IC50 with A549 amounted to 183 µM. In addition, the result in data set [1] and in data set [2] was Active.
As for `COc1ccc(/C=C2/C(=O)ON=C2C)cc1OC`, the IC50 with A549 amounted to 59.2 µM. Moreover, the outcome in data set [1] and in data set [2] was Active.
With `CC1=NOC(=O)/C1=C/c1c[nH]c2ccccc12`, the IC50 in the data set on A549 was 107 µM. For the same molecule, the result in data set [1] and in data set [2] was Active.
As for `CC1=NOC(=O)/C1=C/c1cn(-c2ccccc2)cc1-c1ccccc1`, in the data set with A549, the concentration for half-maximal inhibition (IC50) was found to be 12.3 µM. In addition, the outcome in data set [1] and in data set [2] was Active.
